Measured values reported in ChEMBL document CHEMBL3232886, “C-17 lactam-bearing limonoids from the twigs and leaves of Amoora tsangii” (J Nat Prod, 2014).
The source made the active and inactive calls. The rule behind the calls is not given here.

Key:
HepG2 = assay: Cytotoxicity against human HepG2 cells at 10 uM; format: cell-based; details: hepg2, 10 µM
[1] = target: Nuclear factor NF-kappa-B complex (Homo sapiens) (UniProt Q00653+P19838+Q04206); assay: Inhibition of NF-kappaB in human HepG2 cells assessed as inhibition of TNF-alpha-induced luciferase reporter gene expression at 10 uM preincubated for 1 hr followed by TNF-alpha stimulation measured after 4 hrs relative to control; format: cell-based
Method in brief: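 HepG2 cells stably carrying an NF-κB-luciferase reporter, grown in DMEM with 10% FBS and penicillin/streptomycin at 37 °C, 5% CO2. Seeded overnight at 5 × 10^4 cells/well (24-well), preincubated 1 h with compound at 10 μM, then stimulated with TNFα (10 ng/mL) for 4 h. Luciferase activity read in cell lysates; mean ± SEM, n = 3.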

Nuclear factor NF-kappa-B complex (Homo sapiens), sequence (P19838 whole entry, looked up): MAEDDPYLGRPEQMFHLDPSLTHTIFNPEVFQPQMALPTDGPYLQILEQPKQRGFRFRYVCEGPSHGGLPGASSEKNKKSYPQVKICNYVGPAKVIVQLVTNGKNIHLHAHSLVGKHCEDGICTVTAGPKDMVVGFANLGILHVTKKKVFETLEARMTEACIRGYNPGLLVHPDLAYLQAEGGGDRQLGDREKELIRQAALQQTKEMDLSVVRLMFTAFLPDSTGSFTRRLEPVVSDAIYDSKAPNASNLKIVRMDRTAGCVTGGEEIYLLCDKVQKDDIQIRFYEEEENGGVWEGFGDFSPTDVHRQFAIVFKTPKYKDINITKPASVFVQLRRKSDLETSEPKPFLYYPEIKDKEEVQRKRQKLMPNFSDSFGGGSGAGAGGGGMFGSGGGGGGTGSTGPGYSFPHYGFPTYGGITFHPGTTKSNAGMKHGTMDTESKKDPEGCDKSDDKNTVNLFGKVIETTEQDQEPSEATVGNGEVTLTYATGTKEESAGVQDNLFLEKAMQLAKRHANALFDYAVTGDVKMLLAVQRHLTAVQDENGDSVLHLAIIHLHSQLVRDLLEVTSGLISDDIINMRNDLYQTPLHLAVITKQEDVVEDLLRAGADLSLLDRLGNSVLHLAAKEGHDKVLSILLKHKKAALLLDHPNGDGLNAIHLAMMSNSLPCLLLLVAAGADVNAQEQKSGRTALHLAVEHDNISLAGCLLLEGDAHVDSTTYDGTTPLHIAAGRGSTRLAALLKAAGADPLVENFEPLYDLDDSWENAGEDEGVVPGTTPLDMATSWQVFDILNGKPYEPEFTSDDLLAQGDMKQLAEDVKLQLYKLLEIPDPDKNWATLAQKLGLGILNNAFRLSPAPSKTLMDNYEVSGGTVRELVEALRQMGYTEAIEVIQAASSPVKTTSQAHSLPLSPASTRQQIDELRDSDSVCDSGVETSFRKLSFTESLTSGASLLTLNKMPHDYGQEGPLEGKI
Nuclear factor NF-kappa-B complex (Homo sapiens), sequence (Q00653 whole entry, looked up): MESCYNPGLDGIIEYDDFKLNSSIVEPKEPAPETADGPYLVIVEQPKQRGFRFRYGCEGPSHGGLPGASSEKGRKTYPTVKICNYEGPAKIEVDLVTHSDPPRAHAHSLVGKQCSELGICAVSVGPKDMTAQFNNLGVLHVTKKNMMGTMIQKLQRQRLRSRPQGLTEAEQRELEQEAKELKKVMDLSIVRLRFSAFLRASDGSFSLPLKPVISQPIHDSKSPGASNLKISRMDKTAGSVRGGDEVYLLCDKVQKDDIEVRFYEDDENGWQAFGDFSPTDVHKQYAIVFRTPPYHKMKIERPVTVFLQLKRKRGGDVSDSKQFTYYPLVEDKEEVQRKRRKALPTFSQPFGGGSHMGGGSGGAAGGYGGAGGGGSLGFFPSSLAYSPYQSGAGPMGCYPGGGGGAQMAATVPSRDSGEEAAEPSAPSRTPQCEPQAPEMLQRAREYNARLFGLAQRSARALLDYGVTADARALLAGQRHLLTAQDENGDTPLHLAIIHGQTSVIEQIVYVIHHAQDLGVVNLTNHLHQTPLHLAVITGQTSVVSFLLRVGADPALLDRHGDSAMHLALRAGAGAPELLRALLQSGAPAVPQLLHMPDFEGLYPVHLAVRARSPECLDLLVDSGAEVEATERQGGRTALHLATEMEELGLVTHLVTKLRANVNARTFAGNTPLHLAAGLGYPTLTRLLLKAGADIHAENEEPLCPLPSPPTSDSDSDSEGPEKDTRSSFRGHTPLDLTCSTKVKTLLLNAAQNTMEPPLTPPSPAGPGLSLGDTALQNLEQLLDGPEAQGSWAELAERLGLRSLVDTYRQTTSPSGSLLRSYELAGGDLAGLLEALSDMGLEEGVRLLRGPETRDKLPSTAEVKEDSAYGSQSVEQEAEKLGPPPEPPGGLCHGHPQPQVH
Nuclear factor NF-kappa-B complex (Homo sapiens), sequence (Q04206 whole entry, looked up): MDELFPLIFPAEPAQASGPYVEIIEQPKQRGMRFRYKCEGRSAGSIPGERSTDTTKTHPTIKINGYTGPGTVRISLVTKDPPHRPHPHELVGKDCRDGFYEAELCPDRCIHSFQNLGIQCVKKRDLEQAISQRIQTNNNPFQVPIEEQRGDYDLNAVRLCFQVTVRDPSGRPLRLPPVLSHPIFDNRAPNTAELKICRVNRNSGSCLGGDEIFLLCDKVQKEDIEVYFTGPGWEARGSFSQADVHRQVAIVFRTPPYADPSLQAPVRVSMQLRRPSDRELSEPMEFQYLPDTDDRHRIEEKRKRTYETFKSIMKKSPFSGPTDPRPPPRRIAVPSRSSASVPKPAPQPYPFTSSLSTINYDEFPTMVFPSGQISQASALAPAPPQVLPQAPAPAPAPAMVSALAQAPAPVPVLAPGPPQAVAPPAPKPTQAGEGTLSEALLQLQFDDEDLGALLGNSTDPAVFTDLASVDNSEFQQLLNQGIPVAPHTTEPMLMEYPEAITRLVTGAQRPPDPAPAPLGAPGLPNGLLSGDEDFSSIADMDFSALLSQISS

SMILES	Activity (HepG2)	inhibition [1]
C=C1[C@@H]([C@@]2(C)C=CC(=O)OC(C)(C)[C@@H]2CC(=O)OC)[C@@H](OC(C)=O)[C@H](OC(=O)c2ccccc2)[C@@]2(C)[C@H](C3=CCNC3=O)C[C@H]3O[C@]132 (relative stereo)	Non-toxic	inactive
C=C1[C@@H]([C@@]2(C)C=CC(=O)OC(C)(C)[C@@H]2CC(=O)OC)[C@@H](OC(C)=O)[C@H](OC(=O)C(C)CC)[C@@]2(C)[C@H](C3=CCNC3=O)C[C@H]3O[C@]132 (stereo not given in full)	Non-toxic	inactive
C=C1[C@@H]([C@@]2(C)C=CC(=O)OC(C)(C)[C@@H]2CC(=O)OC)[C@@H](OC(C)=O)[C@H](OC(=O)c2ccccc2)[C@@]2(C)[C@H](C3=CC(=O)NC3)C[C@H]3O[C@]132 (relative stereo)	Non-toxic	inactive
C=C1[C@@H]([C@@]2(C)C=CC(=O)OC(C)(C)[C@@H]2CC(=O)OC)[C@@H](OC(C)=O)[C@H](OC(=O)c2ccccc2)[C@@]2(C)[C@H](C3=CCN(C)C3=O)C[C@H]3O[C@]132	Non-toxic	inactive
C=C1[C@@H]([C@@]2(C)C=CC(=O)OC(C)(C)[C@@H]2CC(=O)OC)[C@@H](OC(C)=O)[C@H](OC(=O)C(C)CC)[C@@]2(C)[C@H](C3=CC(=O)NC3)C[C@H]3O[C@]132 (stereo not given in full)	Non-toxic	64%
